ChEMBL document CHEMBL4004814, “In Vitro and in Vivo Evaluation of Fully Substituted (5-(3-Ethoxy-3-oxopropynyl)-4-(ethoxycarbonyl)-1,2,3-triazolyl-glycosides as Original Nucleoside Analogues to Circumvent Resistance in Myeloid Malignancies” (J Med Chem, 2017)
Activity calls are given as the source filed them. No cut-off for these calls is given here.

Columns and labels:
Type in all cases: functional, cell-based
K562 = experiment: Antileukemic activity against human K562 cells after 48 hrs by XTT assay; settings: K562, 48 h
In short: (§1)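 XTT read-out of mitochondrial metabolism after 48 h incubation with compound (up to 10 µM in first screen). XTT reagent added to cells, formazan absorbance read at 490 nm. Each assay run in quadruplicate. IC50 derived; standard deviation reported. Resistant K562 line obtained by chronic imatinib exposure for 6 months.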

[1] = Antiproliferative activity against human SKM1-R cells after 48 hrs by XTT assay
[2] = Antiproliferative activity against human SKM1-S cells after 48 hrs by XTT assay; in short: as §1
[3] = Antiproliferative activity against human SKM1-S cells after 48 hrs by DAPI-staining-based flow cytometric method
In short: (§2)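 Flow cytometry of DAPI incorporation after 48 h incubation with compound; DL50 derived. SKM1 grown in RPMI with 10% FCS at 37°C, 5% CO2, with penicillin/streptomycin.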

SKM1-S = experiment: Induction of apoptosis in human SKM1-S cells assessed as caspase 3 cleavage at 1 uM by Western blot method
SKM1-R = experiment: Induction of apoptosis in human SKM1-R cells assessed as caspase 3 cleavage at 10 uM by Western blot method
[4] = Antiproliferative activity against human SKM1-R cells after 48 hrs by DAPI-staining-based flow cytometric method; in short: as §2

SMILES	IC50 (K562) [nM]	also measured
COC(=O)C#Cc1c(C(=O)OC)nnn1[C@@H]1O[C@H](CO)[C@H]2OC(C)(C)O[C@H]21	1450	
CC(C)(C)OC(=O)C#Cc1c(C(=O)OC(C)(C)C)nnn1[C@@H]1O[C@H](CO)[C@H]2OC(C)(C)O[C@H]21	1150	
CCOC(=O)c1nnn([C@@H]2O[C@H](COC(C)=O)[C@@H](OC(C)=O)[C@H]2OC(C)=O)c1C(=O)c1cccs1	> 10000	
CCOC(=O)c1nnn([C@@H]2O[C@H](CO)[C@H]3OC(C)(C)O[C@H]32)c1C#Cc1ccc(F)cc1	> 10000	
CCOC(=O)C#Cc1c(C(=O)OCC)nnn1[C@@H]1O[C@H](COC)[C@@H](OC)[C@H]1OC	800	
CCOC(=O)c1nnn([C@@H]2O[C@H](COC(C)=O)[C@@H](OC(C)=O)[C@H]2OC(C)=O)c1-c1cccs1	> 10000	
CCOC(=O)c1nnn([C@@H]2O[C@H](COC(C)=O)[C@@H](OC(C)=O)[C@H]2OC(C)=O)c1C(=O)c1ccc(C)cc1	> 10000	
Nc1ncn([C@@H]2O[C@H](CO)[C@@H](O)[C@H]2O)c(=O)n1 [AZACITIDINE]		IC50 [1]: > 10000 nM; IC50 [2]: 500 nM; EC50 [3]: 510 nM; Activity (SKM1-S): Active; Activity (SKM1-R): inactive; EC50 [4]: > 10000 nM
COC(=O)c1nnn([C@@H]2O[C@H](CO)[C@H]3OC(C)(C)O[C@H]32)c1I	> 10000	
CCOC(=O)c1nnn([C@@H]2O[C@H](CO)[C@H]3OC(C)(C)O[C@H]32)c1I	> 10000	
CCOC(=O)c1nnn([C@@H]2O[C@H](COC(C)=O)[C@@H](OC(C)=O)[C@H]2OC(C)=O)c1I	> 10000	
CC(=O)OC[C@H]1O[C@@H](n2nnc(C(=O)OC(C)(C)C)c2C#CC(=O)OC(C)(C)C)[C@H](OC(C)=O)[C@@H]1OC(C)=O	2500	
CCCCCCCC#Cc1c(C(=O)OCC)nnn1[C@@H]1O[C@H](CO)[C@H]2OC(C)(C)O[C@H]21	> 10000	
CCOC(=O)c1nnn([C@@H]2O[C@H](COC(C)=O)[C@@H](OC(C)=O)[C@H]2OC(C)=O)c1C(=O)c1ccco1	> 10000	
NC(=O)c1ncn([C@@H]2O[C@H](CO)[C@@H](O)[C@H]2O)c1N [ACADESINE]	800000	

Continued by falling IC50 (K562), values first:

IC50 (K562) [nM]	SMILES	also measured
700	CCOC(=O)C#Cc1c(C(=O)OCC)nnn1[C@@H]1O[C@H](COC(C)=O)[C@@H](OC(C)=O)[C@H]1OC(C)=O	
550	CCOC(=O)C#Cc1c(C(=O)OCC)nnn1[C@@H]1O[C@H](COC)[C@H]2OC(C)(C)O[C@H]21	
500	CCOC(=O)C#Cc1c(C(=O)OCC)nnn1[C@@H]1O[C@H](COC(C)=O)[C@H]2OC(C)(C)O[C@H]21	
500	CCOC(=O)C#Cc1c(C(=O)OCC)nnn1[C@@H]1O[C@H](CO)[C@H]2O[C@@](C)(c3ccccc3)O[C@H]21	
200	CCOC(=O)C#Cc1c(C(=O)OCC)nnn1[C@H]1O[C@@H](COC(C)=O)[C@H](OC(C)=O)[C@@H]1OC(C)=O	
200	CCOC(=O)C#Cc1c(C(=O)OCC)nnn1[C@@H]1O[C@H](COC(C)=O)[C@H](OC(C)=O)[C@H]1OC(C)=O	
200	CCOC(=O)C#Cc1c(C(=O)OCC)nnn1[C@H]1C[C@H](OC(C)=O)[C@@H](COC(C)=O)O1	
150	COC(=O)C#Cc1c(C(=O)OC)nnn1[C@@H]1O[C@H](COC(C)=O)[C@H]2OC(C)(C)O[C@H]21	
150	CCCC1(CCC)O[C@@H]2[C@H](O1)[C@@H](CO)O[C@H]2n1nnc(C(=O)OCC)c1C#CC(=O)OCC	
